Screens (PubChem)
Hits are enriched below; roughly 2.8% of the tested compounds scored in any of these assays.
NPY-Y1 PAM-ag – human NPY-Y1 potentiation or agonism, primary screen. NPY-Y1 expressing cells, potentiator/agonist activation. activation, % at 3.6 µM. AID 1304. 220,000 tested, 0.37% active. P25929; in the data active = activation above about 33%, passing the limit was not always enough;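 also: cells stimulated with NPY at EC10 then isoproterenol at EC100; 0% = low agonist plus stimulus and 100% = saturating agonist plus stimulus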
Target sequence (P25929 whole entry, looked up): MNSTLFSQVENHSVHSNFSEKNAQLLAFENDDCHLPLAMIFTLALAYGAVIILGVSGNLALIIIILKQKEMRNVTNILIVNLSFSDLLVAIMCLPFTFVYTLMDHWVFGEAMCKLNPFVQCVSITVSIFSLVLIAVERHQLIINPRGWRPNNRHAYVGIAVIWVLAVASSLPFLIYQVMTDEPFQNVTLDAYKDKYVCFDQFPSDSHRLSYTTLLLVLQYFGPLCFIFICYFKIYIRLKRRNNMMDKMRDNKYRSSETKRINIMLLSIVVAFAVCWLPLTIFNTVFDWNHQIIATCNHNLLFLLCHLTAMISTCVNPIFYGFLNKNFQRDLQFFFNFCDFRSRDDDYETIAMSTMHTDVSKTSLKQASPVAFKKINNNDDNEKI
EP2 antag – blocks the human prostaglandin E2 receptor EP2. C6 glioma cells expressing human EP2, cAMP TR-FRET; cells stimulated with saturating PGE2. inhibition, % at 25 µM. 260,000 tested, 0.52% active;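 active = percent inhibition above 40 after rounding to a whole number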;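 also: rat C6 glioma host cells with rolipram phosphodiesterase inhibitor present; the protocol text gives 20 µM as final concentration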
NPY-Y2 PAM-ag – potentiators or agonists of human neuropeptide Y receptor Y2. activation, % at 3.6 µM. 220,000 tested, 0.45% active. P49146. cells expressing NPY-Y2, potentiator/agonist read-out; in the data active = activation above about 27%;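 also: cells stimulated with NPY near EC25 plus isoproterenol at EC100; 0% = vehicle plus submaximal agonist and 100% = vehicle plus saturating agonist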
NPY-Y2 antag – NPY-Y2 (human) receptor antagonism; inhibition, % at 2.7 µM; 140,000 tested, 0.99% active; P49146; NPY-Y2 expressing cells, antagonist mode;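 also: 0% = vehicle with agonist challenge and 100% = reference antagonist with challenge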
EP2 modulator – modulates human prostaglandin E2 receptor EP2 signaling; P43116; EP2-expressing cells, cAMP HTRF FRET, PGE2 co-stimulation; induction, % at 25 µM; 260,000 tested, 0.83% active; AID 940;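 active = compounds whose cAMP rise, as percent of the full-agonist control response, exceeds 60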;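 also: rat C6 glioma line stably carrying human EP2 under a CMV promoter; the protocol text gives 20 µM as final concentration; 100% = response of wells given 1 µM PGE2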
NPY-Y1 antag – blocks the human neuropeptide Y Y1 receptor; P25929; HEK293-CNG Y1 cells, membrane potential fluorescence; NPY at EC95, then isoproterenol; inhibition, % at 3.6 µM; 200,000 tested, 1% active; AID 1040;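 active = inhibition above the campaign mean inhibition of all tested compounds plus 3 SD, cut at about 20% in these data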;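 also: 0% = DMSO wells given NPY plus isoproterenol and 100% = isoproterenol alone without NPY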
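Test system: HEK293 cells co-expressing NPY Y1 receptor and cyclic-nucleotide gated channel; Also added: NPY (25 nM), isoproterenol (1 µM), Ro 20-1724 (25 µM); Compound dosing: one concentration, 3.6 µM, in 0.4% DMSO; Timing: dye 3 h, compound 60 min room temperature, stimulation 45 min; Technique: Membrane-potential fluorescent dye readout.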
NPY-Y1 ant conf – confirmation of human neuropeptide Y receptor Y1 antagonists; shares compounds with NPY-Y1 antag; inhibition, % at 3.6 µM; 1,200 tested, 21% active; AID 1254; HEK293-CNG NPY-Y1, membrane potential fluorescence, cAMP; NPY challenge against isoproterenol-raised cAMP; in the data active = inhibition above about 20%;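 also: 0% = vehicle with agonist plus stimulus and 100% = stimulus alone without agonist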
NPY2 antag ctr – counter-screen for NPY-Y1 antagonists: human NPY-Y2 antagonism; shares compounds with NPY-Y1 antag; HEK293 NPY-Y2 CNG membrane potential fluorescence; cells given NPY, then isoproterenol; inhibition, % at 3.6 µM; 1,200 tested, 28% active; AID 1255;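 also: 0% = DMSO with agonist challenge and 100% = reference antagonist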
The depositor's hits bear a star. Rule as the data show it, unless noted: active = inhibition above about 17%; inactive = the rest.

COc1ccccc1N1CCN(C(=O)Cn2nc(-c3ccc(C)o3)cc(N)c2=O)CC1 was read as EP2 antag 4 and EP2 modulator -54.
For Cc1ccc(Cl)cc1NC(=O)COC(=O)c1ccccc1O the results were NPY-Y1 PAM-ag -11, EP2 antag 14, NPY-Y2 PAM-ag -2 and EP2 modulator 2.
`O=C(NC(NC(=S)Nc1c(Cl)cccc1Cl)C(Cl)(Cl)Cl)OCc1ccccc1` (stereo not drawn) gave NPY-Y1 PAM-ag 27, EP2 antag 11, NPY-Y2 PAM-ag 12, NPY-Y2 antag 4, EP2 modulator -33, NPY-Y1 antag 22*, NPY-Y1 ant conf 15 and NPY2 antag ctr 3.
`Cc1ccccc1N1CCN(c2ncnc3c2cnn3Cc2ccc(Cl)cc2)CC1` gave NPY-Y1 PAM-ag -37, EP2 antag 6, NPY-Y2 PAM-ag -8, NPY-Y2 antag 7, EP2 modulator 8, NPY-Y1 antag 29*, NPY-Y1 ant conf 10 and NPY2 antag ctr 17*.
`CCOC(=O)Cn1nc(-c2ccccc2)nc1-c1ccccc1` gave NPY-Y1 PAM-ag 3, EP2 antag 4, NPY-Y2 PAM-ag 4, NPY-Y2 antag -2, EP2 modulator -27 and NPY-Y1 antag 12.
`Clc1ccc(CN2CCCCCCC2)cc1` gave NPY-Y1 PAM-ag 18, EP2 antag 7, NPY-Y2 PAM-ag -2, NPY-Y2 antag 4, EP2 modulator 20 and NPY-Y1 antag 3.
Screening Cc1cc(C)c(OCC(=O)Nc2nnc(-c3ccco3)o2)c(C)c1 returned NPY-Y1 PAM-ag -17, EP2 antag 0, NPY-Y2 PAM-ag -10, EP2 modulator -8, NPY-Y1 antag 31*, NPY-Y1 ant conf 10 and NPY2 antag ctr 11.
`CN(C)/C=C/C(=O)c1nnn(C2CCCCC2)c1NC1CCCCC1` gave NPY-Y1 PAM-ag -32, EP2 antag 8, NPY-Y2 PAM-ag 8, NPY-Y2 antag 14, EP2 modulator 31, NPY-Y1 antag 22*, NPY-Y1 ant conf -3 and NPY2 antag ctr 9.
CC(=O)c1c(OC(=O)c2ccc(C)cc2)c2ccccc2n1C was read as NPY-Y1 PAM-ag -30, EP2 antag 10, NPY-Y2 PAM-ag -27, NPY-Y2 antag 15, EP2 modulator 41, NPY-Y1 antag 34*, NPY-Y1 ant conf 13 and NPY2 antag ctr 13.
Screening COc1ccc(C2N(c3ccc(Cl)cc3)N=C(C(C)=O)N(C)N2C(C)=O)cc1 (stereo not drawn) returned NPY-Y1 PAM-ag 16, EP2 antag 4, NPY-Y2 PAM-ag 11, EP2 modulator 8, NPY-Y1 antag 29*, NPY-Y1 ant conf 20* and NPY2 antag ctr 9.
COc1ccc(COc2cc(-c3cccc(OC)c3)nc3ccc(NC(=O)c4ccc(N(C)C)cc4)cc23)cc1 was read as NPY-Y1 PAM-ag -32, EP2 antag 17, NPY-Y2 PAM-ag -2, NPY-Y2 antag 2, EP2 modulator 0, NPY-Y1 antag 43*, NPY-Y1 ant conf -2 and NPY2 antag ctr 2.
CCOC(=O)CC1C(=O)NCCN1C(=O)c1cc2c(=O)n3cccc(C)c3nc2s1 (stereo not drawn) was read as NPY-Y1 PAM-ag -16, NPY-Y2 PAM-ag -9, NPY-Y2 antag 0, EP2 modulator 24 and NPY-Y1 antag 1.
CCCn1nnc(NC(=O)c2cccc(Cl)c2)n1 was read as NPY-Y1 PAM-ag 10, EP2 antag 7, NPY-Y2 PAM-ag -9, NPY-Y2 antag 2, EP2 modulator -45, NPY-Y1 antag 51*, NPY-Y1 ant conf 1 and NPY2 antag ctr 1.
`CCOc1ccc(-n2nnnc2SCC(=O)Nc2cccc(C)c2)cc1` gave EP2 antag 9 and EP2 modulator -85.
For Cc1cccc(/N=C/c2c(O)cc(C)oc2=O)n1 the results were NPY-Y1 PAM-ag 14, EP2 antag 15, NPY-Y2 PAM-ag -6, NPY-Y2 antag 0, EP2 modulator -2 and NPY-Y1 antag 6.
For N#Cc1nc(COc2ccc(F)cc2)oc1N1CCCC1 the results were NPY-Y1 PAM-ag -4, EP2 antag 21, NPY-Y2 PAM-ag -11, NPY-Y2 antag 4, EP2 modulator 23 and NPY-Y1 antag 10.
`COc1ccc(CCN2C(=O)C(Oc3ccccc3C)C2c2ccc3c(c2)OCO3)cc1` (stereo not drawn) gave NPY-Y1 PAM-ag -13, EP2 antag 4, NPY-Y2 PAM-ag 4, NPY-Y2 antag 2, EP2 modulator 30 and NPY-Y1 antag 12.
Screening COc1cccc(CNC(=O)CN2C(=O)[C@@H]3CCCN3C(=O)c3ccccc32)c1 returned EP2 antag 5 and EP2 modulator 8.
COc1ccc(-n2cc(-c3ccccc3)c3c(NCCCN4CCOCC4)ncnc32)cc1 was read as NPY-Y1 PAM-ag -18, EP2 antag 8, NPY-Y2 PAM-ag -27, EP2 modulator -12, NPY-Y1 antag 26*, NPY-Y1 ant conf 13 and NPY2 antag ctr 7.
COCCNC(=O)c1cn(C[C@@H]2CCCN(C(=O)c3scnc3C)C2)nn1 was read as EP2 antag 4 and EP2 modulator -29.
O=C(NC(=S)Nc1ccccc1)c1ccc(-c2ccccc2)cc1 was read as NPY-Y1 PAM-ag -2, EP2 antag 8, NPY-Y2 PAM-ag -2, NPY-Y2 antag 2, EP2 modulator -6 and NPY-Y1 antag -4.
Screening CC(NC(=O)COC(=O)CCNC(=O)c1ccco1)C12CC3CC(CC(C3)C1)C2 (stereo not drawn) returned NPY-Y1 PAM-ag -31, EP2 antag 11, NPY-Y2 PAM-ag -25, NPY-Y2 antag 4, EP2 modulator 2, NPY-Y1 antag 20*, NPY-Y1 ant conf 22* and NPY2 antag ctr 27*.
For CCn1ncc(C(=O)N2CCC(c3nc(C)ncc3-c3ccncc3)CC2)c1C the results were EP2 modulator 16.
`Cc1ccc(S(=O)(=O)N2CCC(n3nnc4cc(C(F)(F)F)ccc43)CC2)cc1Cl` gave EP2 antag 20 and EP2 modulator 13.
For Cc1cc(C)n2ncc(C(=O)Nc3sc4c(c3C#N)CCCC4)c2n1 the results were EP2 antag 6 and EP2 modulator -1.
Screening CCNCc1ccc(OCc2ccccc2F)c(OC)c1 returned NPY-Y1 PAM-ag -17, EP2 antag 6, NPY-Y2 PAM-ag -3, EP2 modulator -19 and NPY-Y1 antag 3.
`N#Cc1ccc(CSc2nnc(-c3ccccc3)n2Cc2ccco2)cc1` gave NPY-Y1 PAM-ag 7, EP2 antag 1, NPY-Y2 PAM-ag -17, NPY-Y2 antag 16, EP2 modulator 11, NPY-Y1 antag 33*, NPY-Y1 ant conf 5 and NPY2 antag ctr 4.
